According to ChEMBL document CHEMBL1132255, “Structure-activity relationships for 5-substituted 1-phenylbenzimidazoles as selective inhibitors of the platelet-derived growth factor receptor” (J Med Chem, 1999):

What was measured:
[1] = target: Platelet-derived growth factor receptor beta (Mus musculus, UniProt P05622); experiment: Inhibition of [32P]ATP incorporated (phosphorylation) into glutamate-tyrosine copolymer substrate by mouse platelet-derived growth factor receptor beta
How it was run: (§1)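 Enzymes were intracellular tyrosine kinase domain fragments (human FGFR-1 […], mouse PDGFR-β […]), 60–75 ng per reaction, in 25 mM HEPES pH 7.4 with 150 mM NaCl, 10 mM MnCl₂, 0.2 mM sodium orthovanadate, Glu-Tyr (4:1) random copolymer substrate and varied inhibitor. Reactions were started with [³²P]ATP (0.4 μCi), run 10 min at 25 °C and stopped with 15% TCA. IC50 was taken as the concentration reducing ³²P incorporation into the copolymer.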

[2] = target: Fibroblast growth factor receptor 1 (Homo sapiens, UniProt P11362); experiment: Inhibition of [32P]ATP incorporated (phosphorylation) into glutamate-tyrosine copolymer substrate by human fibroblast growth factor receptor 1; how it was run: as §1
[3] = target: T1, Platelet-derived growth factor receptor (PDGFr) (Rattus norvegicus, UniProt P20786+Q05030); experiment: Inhibition of Platelet-derived growth factor receptor beta autophosphorylation in Rat aorta vascular smooth muscle cells(RAVSMC)
[4] = target: T1, Platelet-derived growth factor receptor (PDGFr); experiment: Inhibition of Platelet-derived growth factor receptor beta autophosphorylation in Rat aorta vascular smooth muscle cells(RAVSMC).

Chain of Fibroblast growth factor receptor 1 (P11362 whole entry): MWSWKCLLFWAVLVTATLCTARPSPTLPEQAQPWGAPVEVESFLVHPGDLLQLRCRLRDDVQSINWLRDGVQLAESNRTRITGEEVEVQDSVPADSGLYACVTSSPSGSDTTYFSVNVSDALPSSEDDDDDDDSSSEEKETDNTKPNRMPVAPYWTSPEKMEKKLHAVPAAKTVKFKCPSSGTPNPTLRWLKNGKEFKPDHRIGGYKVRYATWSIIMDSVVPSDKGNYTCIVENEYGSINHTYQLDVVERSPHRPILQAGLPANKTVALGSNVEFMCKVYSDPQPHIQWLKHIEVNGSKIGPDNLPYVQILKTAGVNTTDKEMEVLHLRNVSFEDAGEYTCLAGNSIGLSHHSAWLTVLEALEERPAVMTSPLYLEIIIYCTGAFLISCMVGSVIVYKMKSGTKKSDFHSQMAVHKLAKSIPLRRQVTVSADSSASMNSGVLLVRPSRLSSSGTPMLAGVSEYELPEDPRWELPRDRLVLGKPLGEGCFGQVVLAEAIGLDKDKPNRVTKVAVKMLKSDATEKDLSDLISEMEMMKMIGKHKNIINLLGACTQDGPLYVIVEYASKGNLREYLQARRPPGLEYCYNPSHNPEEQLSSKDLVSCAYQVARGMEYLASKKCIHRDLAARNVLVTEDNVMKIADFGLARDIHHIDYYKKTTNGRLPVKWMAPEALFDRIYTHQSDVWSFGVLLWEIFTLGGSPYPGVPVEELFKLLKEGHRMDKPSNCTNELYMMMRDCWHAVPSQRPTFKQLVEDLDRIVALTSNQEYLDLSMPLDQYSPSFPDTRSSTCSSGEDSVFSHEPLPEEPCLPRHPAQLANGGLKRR
Chain of Platelet-derived growth factor receptor beta (P05622 whole entry, the tested form may be a part): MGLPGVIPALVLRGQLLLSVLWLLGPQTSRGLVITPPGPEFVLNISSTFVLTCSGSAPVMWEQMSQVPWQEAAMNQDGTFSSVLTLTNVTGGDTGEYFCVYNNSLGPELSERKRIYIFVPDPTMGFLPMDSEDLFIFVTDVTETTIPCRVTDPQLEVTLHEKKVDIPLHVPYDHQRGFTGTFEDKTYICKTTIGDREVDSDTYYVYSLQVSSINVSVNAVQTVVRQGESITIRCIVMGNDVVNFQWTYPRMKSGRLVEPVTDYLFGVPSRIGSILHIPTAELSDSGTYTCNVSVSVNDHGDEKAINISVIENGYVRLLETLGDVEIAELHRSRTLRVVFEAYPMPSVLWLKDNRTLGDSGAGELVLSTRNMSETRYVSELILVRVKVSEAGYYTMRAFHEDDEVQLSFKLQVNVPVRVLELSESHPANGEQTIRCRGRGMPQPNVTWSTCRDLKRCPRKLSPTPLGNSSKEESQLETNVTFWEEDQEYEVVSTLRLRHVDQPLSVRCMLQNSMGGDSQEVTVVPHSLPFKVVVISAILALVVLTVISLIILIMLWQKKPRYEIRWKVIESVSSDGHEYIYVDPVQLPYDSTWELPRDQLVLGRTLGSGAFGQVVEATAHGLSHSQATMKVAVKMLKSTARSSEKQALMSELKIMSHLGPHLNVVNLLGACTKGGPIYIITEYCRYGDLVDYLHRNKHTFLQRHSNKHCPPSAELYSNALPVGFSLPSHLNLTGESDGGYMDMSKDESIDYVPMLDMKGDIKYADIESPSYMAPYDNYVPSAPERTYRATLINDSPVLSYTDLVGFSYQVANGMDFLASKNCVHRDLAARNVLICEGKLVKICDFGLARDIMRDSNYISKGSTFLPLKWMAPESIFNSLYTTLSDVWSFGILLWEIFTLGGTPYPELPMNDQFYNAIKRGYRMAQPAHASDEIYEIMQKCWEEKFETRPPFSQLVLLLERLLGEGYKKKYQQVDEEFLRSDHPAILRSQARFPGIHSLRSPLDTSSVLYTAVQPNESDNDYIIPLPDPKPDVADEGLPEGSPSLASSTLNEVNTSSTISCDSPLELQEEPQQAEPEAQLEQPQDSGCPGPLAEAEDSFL

| SMILES | IC50 [1] [nM] | IC50 [2] [nM] | IC50 [3] [nM] | IC50 [4] [nM] |
| --- | --- | --- | --- | --- |
| Oc1ccc2c(ncn2-c2ccccc2)c1Br | > 50000 | > 50000 | – | – |
| OCCCCOc1ccc2c(c1)ncn2-c1ccccc1 | 450 | – | – | – |
| CN(C)CCCCOc1ccc2c(c1)ncn2-c1ccccc1 | 160 | 6800 | – | – |
| COc1ccc2c(ncn2-c2ccccc2)c1O | – | > 50000 | – | – |
| c1ccc(-n2cnc3cc(SCCCN4CCOCC4)ccc32)cc1 | > 50000 | 24000 | – | – |
| c1ccc(-n2cnc3cc(OCCN4CCOCC4)ccc32)cc1 | 730 | – | 790 | – |
| C=CCOc1ccc2c(ncn2-c2ccccc2)c1Br | > 50000 | > 50000 | – | – |
| COc1ccc2c(ncn2-c2ccccc2)c1OC | > 50000 | > 50000 | – | – |
| COc1ccc2c(c1)ncn2-c1ccc(N)cc1 | 280 | – | – | 1360 |
| C=CCc1c(O)ccc2c1ncn2-c1ccccc1 | > 50000 | > 50000 | – | – |
| c1ccc(-n2cnc3cc(OCCCN4CCOCC4)ccc32)cc1 | 170 | – | – | – |
| COc1c(O)ccc2c1ncn2-c1ccccc1 | > 50000 | > 50000 | – | – |
| COc1cc2ncn(-c3ccccc3)c2cc1CO | 370 | 11000 | – | – |
| COc1cc2ncn(-c3ccccc3)c2cc1C=O | 1000 | 25000 | – | – |
| COC(=O)c1cc2c(cc1OC)ncn2-c1ccccc1 | 870 | – | – | – |

Next, values leading:

| IC50 [1] [nM] | IC50 [2] [nM] | IC50 [3] [nM] | IC50 [4] [nM] | SMILES |
| --- | --- | --- | --- | --- |
| 310 | – | – | – | OCC(O)COc1ccc2c(c1)ncn2-c1ccccc1 (stereo not drawn) |
| 610 | – | – | – | C=CCOc1ccc2c(c1)ncn2-c1ccccc1 |
| 150 | – | – | – | CN(C)CCCOc1ccc2c(c1)ncn2-c1ccccc1 |
| 320 | 18000 | – | – | c1ccc(-n2cnc3cc(OCC4CO4)ccc32)cc1 (stereo not drawn) |
| 14000 | – | – | – | Oc1cccc2c1ncn2-c1ccccc1 |
| 650 | – | – | – | NCCOc1ccc2c(c1)ncn2-c1ccccc1 |
| 250 | – | – | – | CCCOc1ccc2c(c1)ncn2-c1ccccc1 |
| 240 | 26000 | – | – | CCOc1ccc2c(c1)ncn2-c1ccccc1 |
| 740 | 27000 | – | – | CSc1ccc2c(c1)ncn2-c1ccccc1 |
